Measured values reported in ChEMBL document CHEMBL1147681, “Identification of a terphenyl derivative that blocks the cell cycle in the G0-G1 phase and induces differentiation in leukemia cells” (J Med Chem, 2006).
The source made the active and inactive calls. The calls are words filed in the database; no cut-off is given here.

Experiments:
[1] = test system: HL-60; assay: Proapoptotic activity against human HL60 cell line; format: functional, cell-based
Summary of the method: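 Apoptosis assessed by morphological assay and annexin V test. AC50 is the concentration inducing apoptosis in 50% of cells.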

[2] = test system: HL-60; assay: Induction of differentiation of human HL60 cells at 10 uM measured as expression of granulocytic marker CD11b after 4 days; format: functional
Summary of the method: (§1)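 HL60 cells exposed to 10 µM compound; CD14 (monocytic), CD11b and CD11c (granulocytic) surface expression measured by flow cytometry, as percentage of positive cells versus untreated control. Read-out given as 72 h in text, 4 days in table.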

[3] = test system: HL-60; assay: Induction of differentiation of human HL60 cells at 10 uM measured as expression of monocytic marker CD14 after 4 days; format: functional; summary of the method: as §1
[4] = test system: HL-60; assay: Induction of differentiation of human HL60 cells at 10 uM measured as expression of granulocytic marker CD11c after 4 days; format: functional; summary of the method: as §1
[5] = test system: HL-60; assay: Antiproliferative activity against human HL60 cell line; format: functional, cell-based
Summary of the method: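 Cell growth inhibition measured by counting cells with an automatic cell counter in sensitive HL60, MDR HL60R and Bcr-Abl-expressing K562 cells. IC50 is the concentration inhibiting 50% of cell growth.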

[6] = test system: HL-60; assay: Cell cycle arrest in human HL60 cells by accumulation at G0/G1 phase at 10 uM after 96 hrs; format: functional, cell-based
Summary of the method: (§2)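 HL60 cells were stained with propidium iodide and analysed by flow cytometry for sub-G0-G1, G0-G1, S and G2-M peaks against untreated control. Exposures were 50 µM for 8 h or 24 h, 10 µM for 96 h, and 20 or 30 µM for 24 h.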

[7] = test system: HL-60; assay: Cell cycle arrest in human HL60 cells by accumulation at G0/G1 phase at 50 uM after 8 hrs; format: functional, cell-based; summary of the method: as §2
[8] = test system: HL-60; assay: Cell cycle arrest in human HL60 cells by accumulation at G2/M phase at 20 uM; format: functional, cell-based; summary of the method: as §2
[9] = test system: HL-60; assay: Cell cycle arrest in human HL60 cells by accumulation at S phase at 30 uM; format: functional, cell-based; summary of the method: as §2
[10] = test system: HL-60; assay: Cell cycle arrest in human HL60 cells by accumulation at G2/M phase at 10 uM; format: functional, cell-based
Summary of the method: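 HL60 cells exposed for 24 h at 10 µM, stained with propidium iodide, and analysed by flow cytometry for DNA content. Sub-G0-G1 (apoptotic), G0-G1, S and G2-M peaks compared with untreated HL60 cells.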

Q: `COc1cc(/C=C/c2ccc(O)cc2)cc(OC)c1` [PTEROSTILBENE] was tested. Which AC50 [1] did it give?
A: 75 µM

Q: `Oc1ccc(/C=C/c2cc(O)cc(O)c2)cc1` [RESVERATROL] was tested. Which Activity [2] did it give?
A: 24%

Q: And the Activity [3]?
A: 23%

Q: What about the Activity [4] of the same molecule?
A: 22%

Q: What does the source list for `COc1cc(OC)cc(-c2ccc(-c3ccc(O)cc3)cc2)c1`?
A: AC50 [1]: 30 µM; IC50 [5]: 2.5 µM

Q: Which AC50 [1] does the source give for `COc1ccc(-c2ccc(-c3cc(OC)cc(OC)c3)cc2)cc1` here?
A: > 100 µM

Q: What about the IC50 [5] of the same molecule?
A: 75 µM

Q: For `COc1cc(OC)cc(-c2ccc3cc(OC)ccc3c2)c1`, which AC50 [1] is on record?
A: 91 µM

Q: And the IC50 [5]?
A: 76 µM

Q: Which AC50 [1] does the source give for `COc1cc(/C=C/c2cc(OC)c(O)c(OC)c2)cc(OC)c1` here?
A: 79 µM

Q: What about the IC50 [5] of the same molecule?
A: 20 µM

Q: `Oc1ccc(-c2cccc(-c3cc(O)cc(O)c3)c2)cc1` was tested. Which AC50 [1] did it give?
A: 63 µM

Q: And the IC50 [5]?
A: 27 µM

Q: What does the source list for `Oc1ccc(-c2ccc(-c3cc(O)cc(O)c3)cc2)cc1`?
A: Activity [2]: 62%; Activity [6]: Active; Activity [3]: 58%; AC50 [1]: 25 µM; IC50 [5]: 7 µM; Activity [4]: 60%; Activity [7]: Active

Q: With `COc1cc(OC)cc(-c2ccc3cc(O)ccc3c2)c1` as the molecule, how does the AC50 [1] read?
A: 19 µM

Q: What about the IC50 [5] of the same molecule?
A: 10 µM

Q: `COc1ccc(-c2cccc(-c3cc(OC)cc(OC)c3)c2)cc1` was tested. Which AC50 [1] did it give?
A: > 100 µM

Q: And the IC50 [5]?
A: 50 µM

Q: How did the AC50 [1] turn out when `COc1cc(OC)cc(-c2ccccc2-c2ccc(O)cc2)c1` was run?
A: 10 µM

Q: What about the IC50 [5] of the same molecule?
A: 5 µM

Q: Which AC50 [1] does the source give for `CCOc1cc(/C=C/c2cc(OC)cc(OC)c2)ccc1O` here?
A: 18 µM

Q: And the IC50 [5]?
A: 11 µM

Q: Which results are given for `Oc1ccc(-c2ccccc2-c2cc(O)cc(O)c2)cc1`?
A: Activity [8]: Active; AC50 [1]: 9 µM; IC50 [5]: 3.5 µM

Q: Which AC50 [1] does the source give for `COc1cc(/C=C/c2cc(C(C)(C)C)c(O)c(C(C)(C)C)c2)cc(OC)c1` here?
A: > 100 µM

Q: And the IC50 [5]?
A: 84 µM

Q: Which Activity [9] does the source give for `COc1cc(/C=C/c2cccc(OC)c2O)cc(OC)c1` here?
A: Active

Q: What about the AC50 [1] of the same molecule?
A: 15 µM

Q: And the IC50 [5]?
A: 3.5 µM

Q: Which AC50 [1] does the source give for `COc1cc(/C=C/c2ccccc2O)cc(OC)c1` here?
A: 35 µM

Q: And the IC50 [5]?
A: 9 µM

Q: Which results are given for `COc1ccc(-c2ccccc2-c2cc(OC)cc(OC)c2)cc1`?
A: AC50 [1]: 15 µM; IC50 [5]: 7 µM

Q: For `COc1cc(/C=C/c2cc(Cl)ccc2O)cc(OC)c1`, which AC50 [1] is on record?
A: 29 µM

Q: And the IC50 [5]?
A: 14 µM

Q: Which results are given for `COc1cc(OC)cc(-c2cccc(-c3ccc(O)cc3)c2)c1`?
A: AC50 [1]: 23 µM; IC50 [5]: 4.8 µM

Q: Which AC50 [1] does the source give for `COc1cc(/C=C/c2cccc(O)c2)cc(OC)c1` here?
A: 58 µM

Q: What about the IC50 [5] of the same molecule?
A: 23 µM

Q: With `Oc1cc(O)cc(-c2ccc3cc(O)ccc3c2)c1` as the molecule, how does the AC50 [1] read?
A: 48 µM

Q: What about the IC50 [5] of the same molecule?
A: 28 µM

Q: What does the source list for `COc1ccc(/C=C/c2cc(OC)cc(OC)c2)cc1` [TRISMETHOXYRESVERATROL]?
A: Activity [10]: Active; AC50 [1]: 4 µM; IC50 [5]: 2.5 µM
